In ChEMBL document CHEMBL3098082, “Design, synthesis, molecular docking and 3D-QSAR studies of potent inhibitors of enoyl-acyl carrier protein reductase as potential antimycobacterial agents” (Eur J Med Chem, 2014):
≈ marks a conversion by molar mass, not a printed value.

Assays:
[1] = system: Mycobacterium tuberculosis; assay: Antimycobacterial activity against Mycobacterium tuberculosis H37Rv after 5 days by microplate alamar blue assay; type: functional; conditions: for MIC: Mycobacterium tuberculosis, H37Rv, 120 h
Outline: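 M. tuberculosis H37Rv in Middlebrook 7H9 broth; compounds serially diluted on plate at 0.2–100 […] (so in the source); isoniazid reference. Incubated 37 C, 5 days, then 1:1 alamar blue/10% Tween 80 added, further 24 h. Blue = no growth, pink = growth; MIC = lowest concentration preventing blue-to-pink change.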

[2] = system: A549; assay: Cytotoxicity against human A549 cells by MTT assay; type: cell-based
[3] = system: Vero; assay: Cytotoxicity against african green monkey Vero cells by MTT assay; type: cell-based; conditions: Chlorocebus sabaeus

Row | SMILES | -logMIC [1] | MIC [1] | IC50 [2] | IC50 [3]
1 | C/C(=N\NC(N)=S)c1ccc(-n2cccc2)cc1 | 4.301 | 50 µg/mL (≈ 194 µM) |  | 
2 | C/C(=N\NC(N)=O)c1ccc(-n2cccc2)cc1 | 4 | 100 µg/mL (≈ 413 µM) |  | 
3 | C/C(=N\NC(=O)c1ccncc1)c1ccc(-n2c(C)ccc2C)cc1 | 4 | 100 µg/mL (≈ 301 µM) |  | 
4 | C/C(=N\NC(=O)c1cccnc1)c1ccc(-n2c(C)ccc2C)cc1 | 4 | 100 µg/mL (≈ 301 µM) |  | 
5 | C/C(=N\NC(=O)c1ccc(-n2cccc2)cc1)c1ccc(-n2c(C)ccc2C)cc1 | 4.301 | 50 µg/mL (≈ 126 µM) |  | 
6 | C/C(=N\NC(=O)c1ccc(-n2c(C)ccc2C)cc1)c1ccc(-n2c(C)ccc2C)cc1 | 4.602 | 25 µg/mL (≈ 58.9 µM) |  | 
7 | C/C(=N\NC(=O)c1ccccc1)c1ccc(-n2c(C)ccc2C)cc1 | 4.602 | 25 µg/mL (≈ 75.4 µM) |  | 
8 | C/C(=N\NC(=O)c1ccc(C)cc1)c1ccc(-n2c(C)ccc2C)cc1 | 4.602 | 25 µg/mL (≈ 72.4 µM) |  | 
9 | C/C(=N\NC(=O)c1ccc(Cl)cc1)c1ccc(-n2c(C)ccc2C)cc1 | 4.602 | 25 µg/mL (≈ 68.3 µM) |  | 
10 | C/C(=N\NC(=O)c1ccc(Br)cc1)c1ccc(-n2c(C)ccc2C)cc1 | 4.602 | 25 µg/mL (≈ 60.9 µM) |  | 
11 | C/C(=N\NC(=O)c1ccccc1Cl)c1ccc(-n2c(C)ccc2C)cc1 | 4.903 | 12.5 µg/mL (≈ 34.2 µM) |  | 
12 | C/C(=N\NC(=O)c1ccc(O)cc1)c1ccc(-n2c(C)ccc2C)cc1 | 4.602 | 25 µg/mL (≈ 72 µM) |  | 
13 | C/C(=N\NC(=O)COc1ccccc1)c1ccc(-n2c(C)ccc2C)cc1 | 6.097 | 0.8 µg/mL (≈ 2.21 µM) |  | 
14 | C/C(=N\NC(=O)COc1ccc(C)cc1)c1ccc(-n2c(C)ccc2C)cc1 | 5.505 | 3.12 µg/mL (≈ 8.32 µM) |  | 
15 | C/C(=N\NC(=O)COc1ccc(Cl)cc1)c1ccc(-n2c(C)ccc2C)cc1 | 5.505 | 3.12 µg/mL (≈ 7.89 µM) |  | 
16 | C/C(=N\NC(=O)COc1ccc(Br)cc1)c1ccc(-n2c(C)ccc2C)cc1 | 5.204 | 6.25 µg/mL (≈ 14.2 µM) |  | 
17 | C/C(=N\NC(=O)COc1ccccc1Cl)c1ccc(-n2c(C)ccc2C)cc1 | 4.301 | 50 µg/mL (≈ 126 µM) |  | 
18 | C/C(=N\NC(=O)COc1ccc(O)cc1)c1ccc(-n2c(C)ccc2C)cc1 | 4.602 | 25 µg/mL (≈ 66.2 µM) |  | 
19 | C/C(=N\NC(=O)COc1c(Cl)cc(Cl)cc1Cl)c1ccc(-n2c(C)ccc2C)cc1 | 4.903 | 12.5 µg/mL (≈ 26.9 µM) |  | 
20 | C/C(=N\NC(=O)COc1cccc2ccccc12)c1ccc(-n2c(C)ccc2C)cc1 | 6.699 | 0.2 µg/mL (≈ 0.486 µM) | 269 µM | 277 µM
21 | C/C(=N\NC(=O)COc1ccc2ccccc2c1)c1ccc(-n2c(C)ccc2C)cc1 | 6.699 | 0.2 µg/mL (≈ 0.486 µM) | 260 µM | 255 µM
22 | C/C(=N\NS(=O)(=O)c1ccc(C)cc1)c1ccc(-n2c(C)ccc2C)cc1 | 6.398 | 0.4 µg/mL (≈ 1.05 µM) | 277 µM | 279 µM
23 | CC(=O)Nc1ccc(S(=O)(=O)N/N=C(\C)c2ccc(-n3c(C)ccc3C)cc2)cc1 | 6.097 | 0.8 µg/mL (≈ 1.88 µM) |  | 
24 | C/C(=N\NS(=O)(=O)c1ccc(N)cc1)c1ccc(-n2c(C)ccc2C)cc1 | 4.903 | 12.5 µg/mL (≈ 32.7 µM) |  | 
25 | C/C(=N\Nc1ccccc1)c1ccc(-n2c(C)ccc2C)cc1 | 4.602 | 25 µg/mL (≈ 82.4 µM) |  | 
26 | C/C(=N\Nc1ccc([N+](=O)[O-])cc1[N+](=O)[O-])c1ccc(-n2c(C)ccc2C)cc1 | 4.903 | 12.5 µg/mL (≈ 31.8 µM) |  | 
27 | C/C(=N\NC(N)=S)c1ccc(-n2c(C)ccc2C)cc1 | 4.301 | 50 µg/mL (≈ 175 µM) |  | 

Row | SMILES | -logMIC [1] | MIC [1] | IC50 [2] | IC50 [3]
28 | C/C(=N\NC(N)=O)c1ccc(-n2c(C)ccc2C)cc1 | 4.301 | 50 µg/mL (≈ 185 µM) |  | 
29 | C/C(=N\NC(=O)c1ccncc1)c1ccc(-n2cccc2)cc1 | 4.301 | 50 µg/mL (≈ 164 µM) |  | 
30 | C/C(=N\NC(=O)c1cccnc1)c1ccc(-n2cccc2)cc1 | 4.301 | 50 µg/mL (≈ 164 µM) |  | 
31 | C/C(=N\NC(=O)c1ccc(-n2cccc2)cc1)c1ccc(-n2cccc2)cc1 | 4.903 | 12.5 µg/mL (≈ 33.9 µM) |  | 
32 | C/C(=N\NC(=O)c1ccc(-n2c(C)ccc2C)cc1)c1ccc(-n2cccc2)cc1 | 4.602 | 25 µg/mL (≈ 63.1 µM) |  | 
33 | C/C(=N\NC(=O)c1ccccc1)c1ccc(-n2cccc2)cc1 | 4.301 | 50 µg/mL (≈ 165 µM) |  | 
34 | C/C(=N\NC(=O)c1ccc(C)cc1)c1ccc(-n2cccc2)cc1 | 4.301 | 50 µg/mL (≈ 158 µM) |  | 
35 | C/C(=N\NC(=O)c1ccc(Cl)cc1)c1ccc(-n2cccc2)cc1 | 4.301 | 50 µg/mL (≈ 148 µM) |  | 
36 | C/C(=N\NC(=O)c1ccc(Br)cc1)c1ccc(-n2cccc2)cc1 | 4.301 | 50 µg/mL (≈ 131 µM) |  | 
37 | C/C(=N\NC(=O)c1ccccc1Cl)c1ccc(-n2cccc2)cc1 | 4.602 | 25 µg/mL (≈ 74 µM) |  | 
38 | C/C(=N\NC(=O)c1ccc(O)cc1)c1ccc(-n2cccc2)cc1 | 4.903 | 12.5 µg/mL (≈ 39.1 µM) |  | 
39 | C/C(=N\NC(=O)COc1ccccc1)c1ccc(-n2cccc2)cc1 | 4.903 | 12.5 µg/mL (≈ 37.5 µM) |  | 
40 | C/C(=N\NC(=O)COc1ccc(C)cc1)c1ccc(-n2cccc2)cc1 | 4.903 | 12.5 µg/mL (≈ 36 µM) |  | 
41 | C/C(=N\NC(=O)COc1ccc(Cl)cc1)c1ccc(-n2cccc2)cc1 | 4.903 | 12.5 µg/mL (≈ 34 µM) |  | 
42 | C/C(=N\NC(=O)COc1ccc(Br)cc1)c1ccc(-n2cccc2)cc1 | 4.301 | 50 µg/mL (≈ 121 µM) |  | 
43 | C/C(=N\NC(=O)COc1ccccc1Cl)c1ccc(-n2cccc2)cc1 | 4.602 | 25 µg/mL (≈ 68 µM) |  | 
44 | C/C(=N\NC(=O)COc1ccc(O)cc1)c1ccc(-n2cccc2)cc1 | 4.602 | 25 µg/mL (≈ 71.6 µM) |  | 
45 | C/C(=N\NC(=O)COc1c(Cl)cc(Cl)cc1Cl)c1ccc(-n2cccc2)cc1 | 4.301 | 50 µg/mL (≈ 114 µM) |  | 
46 | C/C(=N\NC(=O)COc1cccc2ccccc12)c1ccc(-n2cccc2)cc1 | 6.398 | 0.4 µg/mL (≈ 1.04 µM) | 243 µM | 240 µM
47 | C/C(=N\NC(=O)COc1ccc2ccccc2c1)c1ccc(-n2cccc2)cc1 | 6.699 | 0.2 µg/mL (≈ 0.522 µM) | 247 µM | 249 µM
48 | C/C(=N\NS(=O)(=O)c1ccc(C)cc1)c1ccc(-n2cccc2)cc1 | 6.097 | 0.8 µg/mL (≈ 2.26 µM) |  | 
49 | CC(=O)Nc1ccc(S(=O)(=O)N/N=C(\C)c2ccc(-n3cccc3)cc2)cc1 | 6.699 | 0.2 µg/mL (≈ 0.504 µM) | 257 µM | 263 µM
50 | C/C(=N\NS(=O)(=O)c1ccc(N)cc1)c1ccc(-n2cccc2)cc1 | 5.204 | 6.25 µg/mL (≈ 17.6 µM) |  | 
51 | C/C(=N\Nc1ccccc1)c1ccc(-n2cccc2)cc1 | 4.903 | 12.5 µg/mL (≈ 45.4 µM) |  | 
52 | C/C(=N\Nc1ccc([N+](=O)[O-])cc1[N+](=O)[O-])c1ccc(-n2cccc2)cc1 | 4.903 | 12.5 µg/mL (≈ 34.2 µM) |  | 
53 | NNC(=O)c1ccncc1 [ISONIAZID] |  | 0.25 µg/mL (≈ 1.82 µM) | > 450 µM | > 450 µM
54 | Oc1cc(Cl)ccc1Oc1ccc(Cl)cc1Cl [TRICLOSAN] |  | 10 µg/mL (≈ 34.5 µM) |  | 
